Laboratory results as given in ChEMBL document CHEMBL1142105, “Bioactive metabolites from the Caribbean sponge Aka coralliphagum” (J Nat Prod, 2007).
In brackets after ≈: the same amount, converted by molar mass.

Experiments:
[1] = DPPH radical scavenging activity at 200 umol/L relative to control; assay type: functional
How it was run: (§1)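 Samples in EtOH (1000 µL at 200 or 40 µM) were mixed with 250 µL of 1 mM DPPH stock and 750 µL EtOH, then held at RT in the dark for 30 min. Absorbance was read at 517 nm. Scavenging % = 100 − (A sample × 100/A control).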

Escherichia coli = assay: Antimicrobial activity against Escherichia coli tolC at 20 ug by agar diffusion test; assay type: functional; conditions: read-out: IZ
How it was run: (§2)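 Agar diffusion on 6 mm paper disks loaded with 20 µL of a 1 mg/mL methanol solution (20 µg). Bacteria from the HZI collection were grown on standard media and seeded into agar medium at a final OD of 0.01. Plates were incubated at 30 °C, and inhibition zone diameter (mm) was read after 1 and 2 days.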

Klebsiella pneumoniae = assay: Antimicrobial activity against Klebsiella pneumoniae at 20 ug by agar diffusion test; assay type: functional; conditions: read-out: IZ; how it was run: as §2
Pseudomonas aeruginosa = assay: Antimicrobial activity against Pseudomonas aeruginosa at 20 ug by agar diffusion test; assay type: functional; conditions: read-out: IZ; how it was run: as §2
Micrococcus luteus = assay: Antimicrobial activity against Micrococcus luteus at 20 ug by agar diffusion test; assay type: functional; conditions: read-out: IZ; how it was run: as §2
Mycolicibacterium phlei = assay: Antimicrobial activity against Mycobacterium phlei at 20 ug by agar diffusion test; assay type: functional; conditions: read-out: IZ; how it was run: as §2
Staphylococcus aureus = assay: Antimicrobial activity against Staphylococcus aureus at 20 ug by agar diffusion test; assay type: functional; conditions: read-out: IZ; how it was run: as §2
Candida albicans = assay: Antimicrobial activity against Candida albicans at 20 ug by agar diffusion test; assay type: functional; conditions: read-out: IZ
How it was run: (§3)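 Yeasts from the HZI collection were seeded into agar medium at a final OD of 0.1. Paper disks (6 mm) carried 20 µg of compound, applied as 20 µL of 1 mg/mL in MeOH. Plates were kept at 30 °C, and inhibition zone diameters (mm) were measured at days 1 and 2.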

[2] = DPPH radical scavenging activity at 40 umol/L relative to control; assay type: functional; how it was run: as §1
Saccharomyces cerevisiae = assay: Antimicrobial activity against Saccharomyces cerevisiae at 20 ug by agar diffusion test; assay type: functional; conditions: read-out: IZ; how it was run: as §3
Aspergillus fumigatus = assay: Antimicrobial activity against Aspergillus fumigatus at 20 ug by agar diffusion test; assay type: functional; conditions: read-out: IZ
How it was run: (§4)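 Fungal spores were rinsed from well-grown Petri dishes with 10 mL sterile water, and 1 mL of the suspension was mixed into 100 mL molten agar. Disks (6 mm) with 20 µg compound (20 µL, 1 mg/mL in methanol) were placed on the agar. Plates were incubated at 30 °C, and zone diameter (mm) was scored after 1 and 2 days.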

Botrytis cinerea = assay: Antimicrobial activity against Botrytis cinerea at 20 ug by agar diffusion test; assay type: functional; conditions: read-out: IZ; how it was run: as §4
L929 = assay: Cytotoxicity against mouse L929 cells by MTT assay; assay type: cell-based
How it was run: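 L929 mouse fibroblasts (DSMZ) were grown in high-glucose DME with 10% fetal calf serum at 37 °C and 10% CO2. Cell suspension (120 µL at 50 000/mL) was added to 60 µL of serial compound dilutions in microtiter plates. Growth was determined by MTT after 5 days, with concentrations expressed in µg/mL.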

Wickerhamomyces anomalus = assay: Antimicrobial activity against Hansenula anomala at 20 ug by agar diffusion test; assay type: functional; conditions: read-out: IZ; how it was run: as §3
[3] = test system: Globisporangium debaryanum; assay: Antimicrobial activity against Pythium debaryanum at 20 ug by agar diffusion test; assay type: functional; conditions: read-out: IZ; how it was run: as §4

SMILES	Activity [1] [%]	zone of inhibition at 20 µg/disc (Escherichia coli) [mm]	zone of inhibition at 20 µg/disc (Klebsiella pneumoniae) [mm]	zone of inhibition at 20 µg/disc (Pseudomonas aeruginosa) [mm]	zone of inhibition at 20 µg/disc (Micrococcus luteus) [mm]	zone of inhibition at 20 µg/disc (Mycolicibacterium phlei) [mm]	zone of inhibition at 20 µg/disc (Staphylococcus aureus) [mm]	zone of inhibition at 20 µg/disc (Candida albicans) [mm]	Activity [2] [%]	zone of inhibition at 20 µg/disc (Saccharomyces cerevisiae) [mm]	zone of inhibition at 20 µg/disc (Aspergillus fumigatus) [mm]	zone of inhibition at 20 µg/disc (Botrytis cinerea) [mm]	Activity (L929) [µg/mL]	zone of inhibition at 20 µg/disc (Wickerhamomyces anomalus) [mm]	zone of inhibition at 20 µg/disc [3] [mm]	IC50 (L929) [µg/mL]
C=C1CCCC2[C@](C)(Cc3cc(C=O)cc(O)c3OS(=O)(=O)O)[C@@H](C)CC[C@]12C (some centres undefined) [SIPHONODICTYAL G]	32.2	0	0	0	0	0	0	0	5.9	0	0	0	10	0	0	–
C[C@H]1CCC2C(C)(C)CCC[C@]2(C)/C1=C/c1cc(O)c(O)c(C=O)c1OS(=O)(=O)O (some centres undefined) [SIPHONODICTYAL B2]	88.8	0	0	0	0	0	13	0	25.3	0	0	15	–	–	0	6 (≈ 13.7 µM)
O=C1O[C@H]([C@@H](O)CO)C(O)=C1O	95.3	–	–	–	–	–	–	–	27	–	–	–	–	–	–	–
C[C@H]1CCC2C(C)(C)CCC[C@]2(C)/C1=C/c1cc(OS(=O)(=O)O)c(O)c(C=O)c1OS(=O)(=O)O (some centres undefined) [SIPHONODICTYAL B3]	–	0	0	0	0	0	0	0	–	0	0	0	> 40	0	0	–
C=C1CCCC2[C@](C)(Cc3cc(CO)cc(O)c3OS(=O)(=O)O)[C@@H](C)CC[C@]12C (some centres undefined) [SIPHONODICTYOL G]	39.8	0	0	0	0	0	0	0	2.6	0	0	15	> 40	0	0	–
C[C@H]1CCC2C(C)(C)CCC[C@]2(C)/C1=C/c1cc(O)c(O)c(C=O)c1O (some centres undefined) [SIPHONODICTYAL B]	–	9	–	–	–	–	12	–	–	0	15	–	0.2	–	–	–
C[C@H]1CCC2C(C)(C)CCC[C@]2(C)/C1=C/c1cc(O)c(O)c(/C=N/CCS(=O)(=O)O)c1OS(=O)(=O)O (some centres undefined) [SIPHONODICTYAL B1]	80.8	0	0	0	0	0	12	0	23.5	0	0	13	10	0	0	–
